Where “and” joins values, the source holds several entries; their conditions need not be identical. Equal values may be shown once.
How the values were obtained:
HEK-293T = assay: Multiplex assay against HEK293T; type: toxicity, cell-based; details: human
Summary of the method: (§1)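 Cells were classed with CellPathfinder machine-learning gating, first as Hoechst high-intensity objects or normal cells, then (normal cells) as healthy, pyknosed or fragmented nuclei, and finally (pyknosed cells) as mitotic or apoptotic. Staining of live cells at seeding used Hoechst33342, BioTracker Green Microtubule Cytoskeleton Dye, MitoTracker Red and Annexin V Alexa Fluor 680, with imaging on a CQ1 microscope at 37°C and 5% CO2 after compound addition. Tubulin, mitochondrial-mass and membrane-permeability phenotypes are per cents of healthy-nucleus cells.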

U2OS = assay: Multiplex assay against U2OS; type: toxicity, cell-based; details: human; summary of the method: as §1
[1] = 24 h, 10 µM, compound concentration 10 uM
[2] = 48 h, 1 µM, compound concentration 1 uM
[3] = 48 h, 10 µM, compound concentration 10 uM
[4] = 12 h, 1 µM, compound concentration 1 uM
[5] = 12 h, 10 µM, compound concentration 10 uM
[6] = 24 h, 1 µM, compound concentration 1 uM

## S=C(NCCCc1c[nH]cn1)NCCCN(Cc1ccc(Cl)c(Cl)c1)c1ccc(Br)cn1
HEK-293T; [1]
  Population Apoptotic (%): 85% and 82%
  Population Fragmented Nuclei (%): 11% and 16%
  Population Healthy Nuclei (%): 49% and 59%
  Population Hoechst High Intensity Objects (%): 48% and 39%
  Population Membrane Permeable-Phenotype (%): 1% and 0%
  Population Mitochondria Different-Phenotype (%): 75% and 82%
  Population Mitotic Cells (%): 14% and 17%
  Population Normal (%): 51% and 61%
  Population Pyknosed Nuclei (%): 39% and 23%
  Population Tubulin-Different-Phenotype (%): 78%
  Total Cell Count: 237 and 200
HEK-293T; [2]
  Population Apoptotic (%): 47% and 36%
  Population Fragmented Nuclei (%): 14% and 17%
  Population Healthy Nuclei (%): 65% and 73%
  Population Hoechst High Intensity Objects (%): 36% and 27%
  Population Membrane Permeable-Phenotype (%): 3% and 0%
  Population Mitochondria Different-Phenotype (%): 38% and 32%
  Population Mitotic Cells (%): 52% and 63%
  Population Normal (%): 63% and 72%
  Population Pyknosed Nuclei (%): 19% and 9%
  Population Tubulin-Different-Phenotype (%): 29% and 19%
  Total Cell Count: 307 and 277
HEK-293T; [3]
  Population Apoptotic (%): 84% and 75%
  Population Fragmented Nuclei (%): 23% and 21%
  Population Healthy Nuclei (%): 23%
  Population Hoechst High Intensity Objects (%): 75% and 67%
  Population Membrane Permeable-Phenotype (%): 0%
  Population Mitochondria Different-Phenotype (%): 86% and 80%
  Population Mitotic Cells (%): 15% and 25%
  Population Normal (%): 24% and 32%
  Population Pyknosed Nuclei (%): 52% and 55%
  Population Tubulin-Different-Phenotype (%): 53% and 40%
  Total Cell Count: 256 and 203
U2OS; [4]
  Population Apoptotic (%): 75% and 80%
  Population Fragmented Nuclei (%): 27% and 20%
  Population Healthy Nuclei (%): 63% and 68%
  Population Hoechst High Intensity Objects (%): 2% and 3%
  Population Membrane Permeable-Phenotype (%): 13% and 6%
  Population Mitochondria Different-Phenotype (%): 2% and 9%
  Population Mitotic Cells (%): 25% and 20%
  Population Normal (%): 97% and 96%
  Population Pyknosed Nuclei (%): 9% and 11%
  Population Tubulin-Different-Phenotype (%): 6% and 1%
  Total Cell Count: 228 and 93
U2OS; [5]
  Population Apoptotic (%): 66% and 58%
  Population Fragmented Nuclei (%): 27% and 24%
  Population Healthy Nuclei (%): 46%
  Population Hoechst High Intensity Objects (%): 6% and 0%
  Population Membrane Permeable-Phenotype (%): 86% and 84%
  Population Mitochondria Different-Phenotype (%): 26% and 60%
  Population Mitotic Cells (%): 33% and 41%
  Population Normal (%): 93% and 100%
  Population Pyknosed Nuclei (%): 26% and 29%
  Population Tubulin-Different-Phenotype (%): 83% and 89%
  Total Cell Count: 220 and 82
U2OS; [6]
  Population Apoptotic (%): 81% and 100%
  Population Fragmented Nuclei (%): 22% and 30%
  Population Healthy Nuclei (%): 69% and 65%
  Population Hoechst High Intensity Objects (%): 3% and 1%
  Population Membrane Permeable-Phenotype (%): 11% and 7%
  Population Mitochondria Different-Phenotype (%): 3% and 5%
  Population Mitotic Cells (%): 18% and 0%
  Population Normal (%): 96% and 98%
  Population Pyknosed Nuclei (%): 8% and 4%
  Population Tubulin-Different-Phenotype (%): 9% and 3%
  Total Cell Count: 285 and 125
U2OS; [1]
  Population Apoptotic (%): 62% and 60%
  Population Fragmented Nuclei (%): 33% and 29%
  Population Healthy Nuclei (%): 38% and 40%
  Population Hoechst High Intensity Objects (%): 5% and 2%
  Population Membrane Permeable-Phenotype (%): 59% and 77%
  Population Mitochondria Different-Phenotype (%): 17% and 32%
  Population Mitotic Cells (%): 37% and 39%
  Population Normal (%): 94% and 97%
  Population Pyknosed Nuclei (%): 28% and 29%
  Population Tubulin-Different-Phenotype (%): 54% and 64%
  Total Cell Count: 227 and 79
U2OS; [2]
  Population Apoptotic (%): 83% and 87%
  Population Fragmented Nuclei (%): 17% and 28%
  Population Healthy Nuclei (%): 74% and 60%
  Population Hoechst High Intensity Objects (%): 1% and 0%
  Population Membrane Permeable-Phenotype (%): 5%
  Population Mitochondria Different-Phenotype (%): 3%
  Population Mitotic Cells (%): 16% and 12%
  Population Normal (%): 98% and 99%
  Population Pyknosed Nuclei (%): 7% and 11%
  Population Tubulin-Different-Phenotype (%): 2% and 3%
  Total Cell Count: 409 and 211
U2OS; [3]
  Population Apoptotic (%): 70% and 73%
  Population Fragmented Nuclei (%): 43% and 50%
  Population Healthy Nuclei (%): 8% and 15%
  Population Hoechst High Intensity Objects (%): 21% and 15%
  Population Membrane Permeable-Phenotype (%): 46% and 57%
  Population Mitochondria Different-Phenotype (%): 20% and 42%
  Population Mitotic Cells (%): 29% and 26%
  Population Normal (%): 78% and 84%
  Population Pyknosed Nuclei (%): 47% and 33%
  Population Tubulin-Different-Phenotype (%): 26% and 57%
  Total Cell Count: 230 and 105

Source: ChEMBL document CHEMBL5724801, “EUbOPEN Chemogenomics Library - Multiplex” (2024)
